Reference: ChEMBL document CHEMBL2046305, “Discovery of selective menaquinone biosynthesis inhibitors against Mycobacterium tuberculosis” (J Med Chem, 2012)
In brackets after ≈: the same amount, converted by molar mass. Activity calls are given as the source filed them. The rule behind the calls is not given here.

Columns and labels:
Staphylococcus aureus [1] = experiment: Antibacterial activity against Staphylococcus aureus Seattle 1945 ATCC 25923 by agar plate diffusion method; assay type: functional
[2] = Inhibition of Mycobacterium tuberculosis MenA using [3H]farnesyl and DHNA as substrate after 2 hrs
Outline: (§1)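 Membrane fraction from mid-log cultures in 7H9/OADC, washed in saline, sonicated in MOPS pH 8/sucrose/MgCl2/2-mercaptoethanol buffer, spun 15,000 g then 200,000 g; the fraction was the enzyme source. DHNA (500 μM stock), MgCl2, 0.1% CHAPS, Tris pH 8, farnesyl diphosphate (200 μM stock) and inhibitor, 2 h at 37 °C. Quenched with 0.1 M AcOH/MeOH, extracted with hexanes, DMMK measured.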

[3] = tested on: Mycobacterium tuberculosis; experiment: Antibacterial activity against non-replicating Mycobacterium tuberculosis H37Rv ATCC 27294 by low oxygen recovery assay; assay type: functional
Escherichia coli [4] = experiment: Growth inhibition of Escherichia coli Seattle ATCC 25922 at 5 to 10 ug/ml by microplate alamar blue assay in presence of 50 uM VK2; assay type: functional, organism-based
Outline: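 E. coli grown with inhibitor under anaerobic conditions; rescue tested by supplementing with menaquinone (VK2, 50 μM).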

[5] = tested on: Mycobacterium tuberculosis; experiment: Antibacterial activity against Mycobacterium tuberculosis H37Rv ATCC 27294 by microplate alamar blue assay; assay type: functional
Outline: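 Colorimetric microplate assay run under aerobic conditions; growth scored by the colour change of resazurin. Compounds showing at least 90% inhibition in a preliminary screen were retested at lower concentrations to give the MIC.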

Staphylococcus aureus [6] = experiment: Inhibition of Staphylococcus aureus MenA using [3H]farnesyl and DHNA as substrate at 100 uM after 2 hrs; outline: as §1
Escherichia coli [7] = experiment: Growth inhibition of Escherichia coli Seattle ATCC 25922 at 5 to 10 ug/ml by microplate alamar blue assay; assay type: functional, organism-based
[8] = tested on: Mycobacterium tuberculosis; experiment: Inhibition of Mycobacterium tuberculosis MenA using [3H]farnesyl and DHNA as substrate at 100 uM after 2 hrs; outline: as §1

| SMILES | MIC (Staphylococcus aureus [1]) | IC50 [2] | MIC [3] | growth inhibition (GI) (Escherichia coli [4]) | MIC [5] | inhibition (Staphylococcus aureus [6]) | growth inhibition (GI) (Escherichia coli [7]) | inhibition [8] |
| --- | --- | --- | --- | --- | --- | --- | --- | --- |
| CCCCCCC[C@H](OC(N)=O)c1cccc(CN2CCC(COc3ccc(C(=O)c4ccc(Cl)cc4)c(Cl)c3)CC2)c1 | > 60 µg/mL | 20 µM | 2.93 µg/mL (≈ 4.68 µM) | inactive | 12.5 µg/mL (≈ 20 µM) | inactive | Active | Active |
| CCCC[C@H](O)CN1CCC(COc2cccc(C(=O)c3ccc(Cl)cc3)c2)CC1 | > 60 µg/mL | 7.5 µM | 5.59 µg/mL (≈ 13 µM) | inactive | 12.5 µg/mL (≈ 29.1 µM) | inactive | Active | Active |
| CCCCCCC[C@H](O)c1cccc(CN2CCC(COc3ccc(C(=O)c4ccc(Cl)cc4)c(Cl)c3)CC2)c1 | > 60 µg/mL | 15 µM | 1.88 µg/mL (≈ 3.23 µM) | inactive | 12.5 µg/mL (≈ 21.5 µM) | inactive | Active | Active |
| CCCCCCC[C@@H](O)c1cccc(CN2CCC(COc3ccc(C(=O)c4ccc(Cl)cc4)c(Cl)c3)CC2)c1 | > 60 µg/mL | 15 µM | 1.46 µg/mL (≈ 2.51 µM) | inactive | 12.5 µg/mL (≈ 21.5 µM) | inactive | Active | Active |
| CCCCC(CN1CCC(COc2ccc(C(=O)c3ccc(Cl)cc3)c(Cl)c2)CC1)OC(N)=O (racemic) | > 60 µg/mL | 7.5 µM | 2.83 µg/mL (≈ 5.58 µM) | inactive | 3.25 µg/mL (≈ 6.4 µM) | inactive | Active | Active |
| CCCCCCC[C@H](OC(N)=O)c1cccc(CN2CCC(COc3cccc(C(=O)c4ccc(Cl)cc4)c3)CC2)c1 | > 60 µg/mL | 20 µM | 4.93 µg/mL (≈ 8.34 µM) | inactive | 12.5 µg/mL (≈ 21.1 µM) | inactive | Active | Active |
| CCCCCC[C@@H](O)CN1CCC(COc2cccc(C(=O)c3ccc(Cl)cc3)c2)CC1 | > 60 µg/mL | 9 µM | 5.59 µg/mL (≈ 12.2 µM) | inactive | 6.2 µg/mL (≈ 13.5 µM) | inactive | Active | Active |
| CCCCCCC[C@@H](OC(N)=O)c1cccc(CN2CCC(COc3ccc(C(=O)c4ccc(Cl)cc4)c(Cl)c3)CC2)c1 | > 60 µg/mL | 20 µM | 4.93 µg/mL (≈ 7.88 µM) | inactive | 12.5 µg/mL (≈ 20 µM) | inactive | Active | Active |
| CCCCCCC[C@H](O)c1cccc(CN2CCC(COc3ccc(/C(=N\OC)c4ccc(Cl)cc4)c(Cl)c3)CC2)c1 | > 60 µg/mL | 20 µM | 5.54 µg/mL (≈ 9.06 µM) | inactive | 12.5 µg/mL (≈ 20.4 µM) | inactive | Active | Active |
| CCCC[C@@H](O)CN1CCC(COc2ccc(C(=O)c3ccc(Cl)cc3)c(Cl)c2)CC1 | > 60 µg/mL | 7.5 µM | 2.85 µg/mL (≈ 6.14 µM) | inactive | 6.25 µg/mL (≈ 13.5 µM) | inactive | Active | Active |
| CCCCCC[C@@H](CN1CCC(COc2ccc(/C(=N\OC)c3ccc(Cl)cc3)c(Cl)c2)CC1)OC(N)=O | > 60 µg/mL | 1.5 µM | 1.4 µg/mL (≈ 2.48 µM) | inactive | 1.5 µg/mL (≈ 2.66 µM) | inactive | Active | Active |
| CCCCCC[C@H](O)CN1CCC(COc2cccc(C(=O)c3ccc(Cl)cc3)c2)CC1 | > 60 µg/mL | 16 µM | 4.91 µg/mL (≈ 10.7 µM) | inactive | 12.5 µg/mL (≈ 27.3 µM) | inactive | Active | Active |
| CO[C@H]1/C=C/O[C@@]2(C)Oc3c(C)c(O)c4c(O)c(c(/C=N/N5CCN(C)CC5)c(O)c4c3C2=O)NC(=O)/C(C)=C\C=C\[C@H](C)[C@H](O)[C@@H](C)[C@@H](O)[C@@H](C)[C@H](OC(C)=O)[C@@H]1C [RIFAMPIN] | – | – | – | – | 0.07 µg/mL (≈ 0.0851 µM) | – | – | – |
| CCCCCCC[C@H](O)c1cccc(CN2CCC(COc3cccc(C(=O)c4ccc(Cl)cc4)c3)CC2)c1 | > 60 µg/mL | 25 µM | 1.88 µg/mL (≈ 3.43 µM) | inactive | 12.5 µg/mL (≈ 22.8 µM) | inactive | Active | Active |
| COc1ccc(CCN[C@H](CO)c2cccc(COc3cccc(C(=O)c4ccc(Cl)cc4)c3)c2)cc1 | > 60 µg/mL | 17 µM | 3 µg/mL (≈ 5.81 µM) | inactive | 12.5 µg/mL (≈ 24.2 µM) | inactive | Active | Active |
| CCCCCCC[C@@H](O)c1cccc(CN2CCC(COc3cccc(/C(=N\OC)c4ccc(Cl)cc4)c3)CC2)c1 | > 60 µg/mL | 15 µM | 1.43 µg/mL (≈ 2.48 µM) | inactive | 6.25 µg/mL (≈ 10.8 µM) | inactive | Active | Active |
| CCCCCC[C@@H](CN1CCC(COc2cccc(C(=O)c3ccc(Cl)cc3)c2)CC1)OC(N)=O | > 60 µg/mL | 9 µM | 2.94 µg/mL (≈ 5.87 µM) | inactive | 12.5 µg/mL (≈ 24.9 µM) | inactive | Active | Active |
| CCCCCCC[C@@H](O)c1cccc(CN2CCC(COc3cccc(C(=O)c4ccc(Cl)cc4)c3)CC2)c1 | > 60 µg/mL | 20 µM | 1.46 µg/mL (≈ 2.66 µM) | inactive | 12.5 µg/mL (≈ 22.8 µM) | inactive | Active | Active |
| CCCCCC[C@H](O)CN1CCC(COc2ccc(C(=O)c3ccc(Cl)cc3)c(Cl)c2)CC1 | > 60 µg/mL | 3.5 µM | 1.43 µg/mL (≈ 2.9 µM) | inactive | 1.5 µg/mL (≈ 3.05 µM) | inactive | Active | Active |
| COc1ccc(CCN[C@@H](CO)c2cccc(COc3cccc(C(=O)c4ccc(Cl)cc4)c3)c2)cc1 | > 60 µg/mL | 14 µM | 3 µg/mL (≈ 5.81 µM) | inactive | 12.5 µg/mL (≈ 24.2 µM) | inactive | Active | Active |
| NNC(=O)c1ccncc1 [ISONIAZID] | – | – | > 128 µg/mL | – | 0.03 µg/mL (≈ 0.219 µM) | – | – | – |
